Test [1] has as its target Tyrosine-protein kinase Lck (Homo sapiens) (UniProt P06239). Kind of test: Inhibition of LCK.
The target in test [2] is Serine/threonine-protein kinase Chk2 (Homo sapiens, UniProt O96017). Nature of the test: Inhibition of Chk2.
Test [3] deals with Macrophage colony-stimulating factor 1 receptor (Homo sapiens, UniProt P07333). Kind of test: Inhibition of CSF1R.
Test [4] deals with Fibroblast growth factor receptor 1 (Homo sapiens, UniProt P11362). Nature of the test: Inhibition of FGFR1.
Sequence of Fibroblast growth factor receptor 1 (P11362 whole entry): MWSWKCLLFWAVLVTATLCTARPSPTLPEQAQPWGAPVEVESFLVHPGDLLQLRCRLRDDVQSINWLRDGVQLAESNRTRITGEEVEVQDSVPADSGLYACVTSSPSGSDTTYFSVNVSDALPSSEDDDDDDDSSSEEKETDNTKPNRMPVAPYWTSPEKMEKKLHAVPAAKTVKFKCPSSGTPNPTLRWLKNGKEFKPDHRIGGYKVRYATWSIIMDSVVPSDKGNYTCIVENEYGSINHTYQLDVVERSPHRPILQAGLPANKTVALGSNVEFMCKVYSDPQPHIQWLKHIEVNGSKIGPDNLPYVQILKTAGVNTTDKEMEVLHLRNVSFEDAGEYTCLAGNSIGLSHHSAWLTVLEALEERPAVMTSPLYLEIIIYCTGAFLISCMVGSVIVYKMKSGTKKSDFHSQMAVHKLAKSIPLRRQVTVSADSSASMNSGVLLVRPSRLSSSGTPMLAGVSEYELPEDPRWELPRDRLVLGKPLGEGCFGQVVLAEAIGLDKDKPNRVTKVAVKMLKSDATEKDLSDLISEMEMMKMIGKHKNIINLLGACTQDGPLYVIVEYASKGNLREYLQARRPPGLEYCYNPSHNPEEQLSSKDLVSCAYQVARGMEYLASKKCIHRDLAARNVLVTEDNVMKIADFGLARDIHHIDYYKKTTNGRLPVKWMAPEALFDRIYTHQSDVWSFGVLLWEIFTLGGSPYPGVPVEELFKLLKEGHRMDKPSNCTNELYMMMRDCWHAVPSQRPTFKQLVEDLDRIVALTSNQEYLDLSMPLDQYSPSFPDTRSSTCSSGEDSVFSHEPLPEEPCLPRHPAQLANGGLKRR
Test [5] concerns the target T1, Receptor-type tyrosine-protein kinase FLT3 (Homo sapiens, UniProt P36888).
T1 sequence (P36888 whole entry): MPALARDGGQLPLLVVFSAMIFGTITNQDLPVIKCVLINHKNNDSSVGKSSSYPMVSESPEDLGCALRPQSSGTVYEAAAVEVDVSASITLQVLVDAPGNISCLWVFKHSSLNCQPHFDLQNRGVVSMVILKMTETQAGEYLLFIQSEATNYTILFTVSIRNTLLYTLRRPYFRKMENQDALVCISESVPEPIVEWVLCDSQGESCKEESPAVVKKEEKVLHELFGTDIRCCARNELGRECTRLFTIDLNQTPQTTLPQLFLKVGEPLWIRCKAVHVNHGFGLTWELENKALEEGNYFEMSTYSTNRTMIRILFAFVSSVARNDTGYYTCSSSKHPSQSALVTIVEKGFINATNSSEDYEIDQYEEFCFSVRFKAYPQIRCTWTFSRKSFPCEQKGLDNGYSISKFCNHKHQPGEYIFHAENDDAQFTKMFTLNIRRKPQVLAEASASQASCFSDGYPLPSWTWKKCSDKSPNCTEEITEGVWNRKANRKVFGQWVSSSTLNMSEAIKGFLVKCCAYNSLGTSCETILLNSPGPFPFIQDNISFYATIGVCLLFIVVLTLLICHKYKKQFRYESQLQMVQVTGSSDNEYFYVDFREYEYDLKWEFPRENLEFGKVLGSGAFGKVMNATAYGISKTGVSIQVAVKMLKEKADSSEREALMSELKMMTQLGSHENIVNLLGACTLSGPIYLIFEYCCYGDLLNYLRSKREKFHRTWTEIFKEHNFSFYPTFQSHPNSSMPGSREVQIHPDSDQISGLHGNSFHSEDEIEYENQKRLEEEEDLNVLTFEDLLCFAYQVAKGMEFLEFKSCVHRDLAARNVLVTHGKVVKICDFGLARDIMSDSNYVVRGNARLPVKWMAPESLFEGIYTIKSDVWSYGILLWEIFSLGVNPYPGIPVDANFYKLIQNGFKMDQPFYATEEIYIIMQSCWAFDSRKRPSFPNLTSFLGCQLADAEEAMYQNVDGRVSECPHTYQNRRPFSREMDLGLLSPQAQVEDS
Kind of test: Inhibition of FLT3.

Test [6] concerns the target Cyclin-dependent kinase 2 (Homo sapiens, UniProt P24941). Kind of test: Inhibition of CDK2.
In test [7] the target is Vascular endothelial growth factor receptor 2 (Homo sapiens, UniProt P35968). Nature of the test: Inhibition of KDR.
The nature of test [8]: Inhibition of CK2.
The target in test [9] is Mast/stem cell growth factor receptor Kit (Homo sapiens, UniProt P10721). Kind of test: Inhibition of KIT2.
Sequence of Mast/stem cell growth factor receptor Kit (P10721 whole entry): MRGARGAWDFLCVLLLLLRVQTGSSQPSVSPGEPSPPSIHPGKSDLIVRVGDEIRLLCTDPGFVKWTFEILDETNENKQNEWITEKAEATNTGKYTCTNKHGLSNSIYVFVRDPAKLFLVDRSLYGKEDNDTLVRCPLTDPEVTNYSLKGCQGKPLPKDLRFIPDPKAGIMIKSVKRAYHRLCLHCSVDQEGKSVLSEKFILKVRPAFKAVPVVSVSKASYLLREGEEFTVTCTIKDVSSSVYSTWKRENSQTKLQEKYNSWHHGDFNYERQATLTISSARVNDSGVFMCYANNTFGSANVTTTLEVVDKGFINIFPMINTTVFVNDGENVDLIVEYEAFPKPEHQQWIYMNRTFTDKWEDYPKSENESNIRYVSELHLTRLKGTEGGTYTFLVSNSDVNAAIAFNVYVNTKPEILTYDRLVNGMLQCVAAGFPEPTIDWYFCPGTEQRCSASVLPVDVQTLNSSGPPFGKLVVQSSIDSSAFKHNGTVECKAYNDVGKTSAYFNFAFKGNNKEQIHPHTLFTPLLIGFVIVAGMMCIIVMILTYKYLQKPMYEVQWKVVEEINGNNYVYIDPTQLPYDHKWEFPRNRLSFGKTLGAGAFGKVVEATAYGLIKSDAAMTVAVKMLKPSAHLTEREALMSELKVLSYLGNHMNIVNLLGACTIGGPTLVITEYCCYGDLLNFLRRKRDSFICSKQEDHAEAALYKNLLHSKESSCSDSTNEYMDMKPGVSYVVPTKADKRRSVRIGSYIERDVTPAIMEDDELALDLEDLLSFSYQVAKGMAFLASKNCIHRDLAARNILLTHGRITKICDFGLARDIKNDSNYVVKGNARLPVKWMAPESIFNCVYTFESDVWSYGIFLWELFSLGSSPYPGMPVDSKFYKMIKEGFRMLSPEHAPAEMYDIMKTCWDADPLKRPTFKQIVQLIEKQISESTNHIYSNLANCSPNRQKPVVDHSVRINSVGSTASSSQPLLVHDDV
Test [10] has as its target Cyclin-dependent kinase 1 (Homo sapiens, UniProt P06493). Kind of test: Inhibition of CDK1.
Test [11] in a line: Inhibition of PKA.
Test [12] in a line: Inhibition of CAMK2.
Test [13] deals with T2, Serine/threonine-protein kinase Chk1 (Homo sapiens, UniProt O14757).
T2 sequence (O14757 whole entry): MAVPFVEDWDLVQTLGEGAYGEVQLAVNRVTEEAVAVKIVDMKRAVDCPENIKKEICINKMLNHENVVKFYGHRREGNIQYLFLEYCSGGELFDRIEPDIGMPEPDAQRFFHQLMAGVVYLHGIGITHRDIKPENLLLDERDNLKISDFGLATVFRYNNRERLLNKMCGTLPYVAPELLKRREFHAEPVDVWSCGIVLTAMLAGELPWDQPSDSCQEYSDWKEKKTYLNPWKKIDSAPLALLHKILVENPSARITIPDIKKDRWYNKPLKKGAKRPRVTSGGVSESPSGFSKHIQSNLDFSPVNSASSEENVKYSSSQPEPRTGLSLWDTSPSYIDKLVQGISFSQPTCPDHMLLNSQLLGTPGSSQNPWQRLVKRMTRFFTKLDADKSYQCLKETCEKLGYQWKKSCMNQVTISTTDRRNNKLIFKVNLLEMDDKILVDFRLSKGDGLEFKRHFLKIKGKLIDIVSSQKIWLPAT
Nature of the test: Inhibition of Chk1.

Test [14] has as its target RAC-beta serine/threonine-protein kinase (Homo sapiens, UniProt P31751). Kind of test: Inhibition of AKT2.
Test [15] concerns the target T3, Serine/threonine-protein kinase B-raf (Homo sapiens, UniProt P15056, V600E). Kind of test: Inhibition of human B-Raf V600E mutant after 3 hrs. In a few lines: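 Radiometric assay using 20 nM B-Raf V600E. It measures phosphorylation of a biotinylated surrogate peptide by ³³P-ATP in 50 mM HEPES pH 7.5 with 10 mM DTT and 50 mM MnCl₂ at 30 °C for 3 h. The reaction is stopped with 100 mM EDTA, captured 2 h on a streptavidin FlashPlate and scintillation-counted.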

For test [16], the target named is T3, Serine/threonine-protein kinase B-raf. Kind of test: Inhibition of B-Raf V600E mutant-mediated ERK phosphorylation in human A375 cells after 3 hrs by immunoblotting method. The format is cell-based, A-375. To be noted: in the assay text read “whole cell ELISA” for “immunoblotting method”. Put shortly: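 A375 (B-Raf V600E) cells are seeded overnight, then exposed to inhibitors for 3 h at 37 °C. Cells are fixed, permeabilized and blocked overnight. They are probed 1 h with anti-phospho-ERK antibody, then with HRP-linked reagent. The TMB substrate is read as optical density at 650 nm.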

The species named for test [17] is Homo sapiens. Nature of the test: Selectivity ratio of IC50 for wild type human B-Raf to IC50 for human B-Raf V600E mutant.

This is an account of results in ChEMBL document CHEMBL1781905, “Discovery and optimization of N-acyl and N-aroylpyrazolines as B-Raf kinase inhibitors” (Bioorg Med Chem Lett, 2010).

Each structure is given as a SMILES string. Some results are limits rather than exact numbers.

T3 sequence (P15056 2-766 V600E limits assumed): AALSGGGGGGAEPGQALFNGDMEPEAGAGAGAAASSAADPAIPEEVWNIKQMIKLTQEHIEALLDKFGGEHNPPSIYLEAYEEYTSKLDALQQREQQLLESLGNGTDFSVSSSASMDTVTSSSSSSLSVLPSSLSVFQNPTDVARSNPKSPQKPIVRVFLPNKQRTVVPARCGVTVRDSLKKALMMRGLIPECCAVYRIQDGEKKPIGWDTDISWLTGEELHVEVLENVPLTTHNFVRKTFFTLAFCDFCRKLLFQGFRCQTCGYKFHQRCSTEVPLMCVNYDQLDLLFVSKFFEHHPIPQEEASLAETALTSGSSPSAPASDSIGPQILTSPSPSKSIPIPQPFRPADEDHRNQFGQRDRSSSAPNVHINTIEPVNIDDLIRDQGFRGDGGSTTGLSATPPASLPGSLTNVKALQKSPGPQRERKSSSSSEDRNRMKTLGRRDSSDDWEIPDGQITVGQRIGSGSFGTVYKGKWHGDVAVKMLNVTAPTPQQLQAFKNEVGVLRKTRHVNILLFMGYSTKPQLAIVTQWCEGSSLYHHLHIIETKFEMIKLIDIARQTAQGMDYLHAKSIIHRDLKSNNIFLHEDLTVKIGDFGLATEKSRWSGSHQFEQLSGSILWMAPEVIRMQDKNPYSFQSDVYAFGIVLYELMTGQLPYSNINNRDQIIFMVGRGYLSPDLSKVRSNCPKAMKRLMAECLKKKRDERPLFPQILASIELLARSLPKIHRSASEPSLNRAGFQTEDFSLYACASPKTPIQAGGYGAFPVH
Sequence of Macrophage colony-stimulating factor 1 receptor (P07333 whole entry): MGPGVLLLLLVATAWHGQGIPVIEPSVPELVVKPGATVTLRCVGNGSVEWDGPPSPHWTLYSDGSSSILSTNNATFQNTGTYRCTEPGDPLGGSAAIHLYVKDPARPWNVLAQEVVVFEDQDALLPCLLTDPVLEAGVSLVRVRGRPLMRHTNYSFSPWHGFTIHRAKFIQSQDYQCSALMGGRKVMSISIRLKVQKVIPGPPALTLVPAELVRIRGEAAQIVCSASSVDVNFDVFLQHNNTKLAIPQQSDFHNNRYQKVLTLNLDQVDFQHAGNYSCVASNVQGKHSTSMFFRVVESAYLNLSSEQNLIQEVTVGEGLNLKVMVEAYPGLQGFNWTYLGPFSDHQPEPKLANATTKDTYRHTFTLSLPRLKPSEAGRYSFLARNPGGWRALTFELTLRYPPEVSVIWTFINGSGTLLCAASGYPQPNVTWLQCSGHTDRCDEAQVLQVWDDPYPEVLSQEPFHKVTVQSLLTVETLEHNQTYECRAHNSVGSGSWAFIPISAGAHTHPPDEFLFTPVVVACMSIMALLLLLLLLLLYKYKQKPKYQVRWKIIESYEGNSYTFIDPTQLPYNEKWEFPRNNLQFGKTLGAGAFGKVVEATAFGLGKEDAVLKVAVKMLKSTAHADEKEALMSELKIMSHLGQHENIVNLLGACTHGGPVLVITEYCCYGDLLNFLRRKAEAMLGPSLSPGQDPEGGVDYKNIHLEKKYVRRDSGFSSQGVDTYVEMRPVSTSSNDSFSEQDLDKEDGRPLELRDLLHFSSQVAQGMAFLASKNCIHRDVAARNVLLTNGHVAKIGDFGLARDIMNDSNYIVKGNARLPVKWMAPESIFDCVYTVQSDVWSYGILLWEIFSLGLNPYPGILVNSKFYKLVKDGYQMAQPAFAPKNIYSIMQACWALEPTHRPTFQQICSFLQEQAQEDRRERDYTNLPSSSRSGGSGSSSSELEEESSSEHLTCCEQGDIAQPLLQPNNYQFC
Sequence of RAC-beta serine/threonine-protein kinase (P31751 whole entry): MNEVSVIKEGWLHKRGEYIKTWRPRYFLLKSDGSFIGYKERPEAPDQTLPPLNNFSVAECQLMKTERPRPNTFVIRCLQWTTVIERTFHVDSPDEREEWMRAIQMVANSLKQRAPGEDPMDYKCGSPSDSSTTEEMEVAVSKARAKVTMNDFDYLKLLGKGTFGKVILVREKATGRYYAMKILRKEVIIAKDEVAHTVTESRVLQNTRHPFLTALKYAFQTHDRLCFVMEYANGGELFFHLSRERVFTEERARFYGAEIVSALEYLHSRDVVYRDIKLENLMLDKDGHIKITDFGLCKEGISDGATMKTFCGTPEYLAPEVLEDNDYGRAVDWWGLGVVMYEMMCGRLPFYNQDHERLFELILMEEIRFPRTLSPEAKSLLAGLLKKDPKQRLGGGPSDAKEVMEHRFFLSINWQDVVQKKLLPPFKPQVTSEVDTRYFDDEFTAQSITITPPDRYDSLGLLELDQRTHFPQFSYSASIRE
Sequence of Tyrosine-protein kinase Lck (Homo sapiens) (P06239 whole entry, looked up): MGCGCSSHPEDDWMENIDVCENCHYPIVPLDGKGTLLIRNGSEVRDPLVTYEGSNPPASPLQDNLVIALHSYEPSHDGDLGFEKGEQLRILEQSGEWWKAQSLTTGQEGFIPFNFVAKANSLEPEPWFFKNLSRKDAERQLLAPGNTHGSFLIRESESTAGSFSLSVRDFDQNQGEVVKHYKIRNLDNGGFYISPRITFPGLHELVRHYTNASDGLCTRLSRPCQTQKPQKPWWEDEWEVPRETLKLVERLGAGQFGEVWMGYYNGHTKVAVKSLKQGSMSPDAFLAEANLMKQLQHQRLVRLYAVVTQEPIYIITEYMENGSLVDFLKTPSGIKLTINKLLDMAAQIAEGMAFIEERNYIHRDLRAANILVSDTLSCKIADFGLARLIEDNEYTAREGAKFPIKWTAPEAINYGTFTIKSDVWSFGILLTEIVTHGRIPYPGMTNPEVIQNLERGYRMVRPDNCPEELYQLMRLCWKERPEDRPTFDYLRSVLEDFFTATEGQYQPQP
Sequence of Serine/threonine-protein kinase Chk2 (O96017 whole entry): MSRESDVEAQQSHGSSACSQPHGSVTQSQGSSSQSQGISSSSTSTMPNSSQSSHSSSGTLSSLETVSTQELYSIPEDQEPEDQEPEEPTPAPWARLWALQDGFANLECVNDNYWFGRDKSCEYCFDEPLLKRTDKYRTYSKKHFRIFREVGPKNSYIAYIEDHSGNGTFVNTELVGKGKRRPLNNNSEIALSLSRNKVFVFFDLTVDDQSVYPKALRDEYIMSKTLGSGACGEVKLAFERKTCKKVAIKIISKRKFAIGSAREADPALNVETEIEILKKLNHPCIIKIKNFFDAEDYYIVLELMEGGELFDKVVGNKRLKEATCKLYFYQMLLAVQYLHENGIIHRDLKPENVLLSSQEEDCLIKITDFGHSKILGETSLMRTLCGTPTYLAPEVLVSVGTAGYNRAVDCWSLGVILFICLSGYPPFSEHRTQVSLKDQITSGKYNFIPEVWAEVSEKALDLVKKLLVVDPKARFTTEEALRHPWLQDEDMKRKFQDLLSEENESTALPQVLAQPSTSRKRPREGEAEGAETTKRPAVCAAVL

Consider `O=C(c1ccco1)N1N=C(c2cccnc2)CC1c1ccccc1O` (stereo not given), for which the IC50 in test [1], in test [2], in [3], in test [4], in test [5] and in [6] was above 10 µM throughout. Further, the IC50 in [7], in test [8], in [9], in test [10], in test [11] and in [12] was above 10 µM throughout. This compound also came in with an IC50 in [13] above 10 µM.
Consider `O=C(c1ccc[nH]1)N1N=C(c2cccnc2)CC1c1ccccc1O` (stereo not given), for which the IC50 in test [3] was above 10 µM; in test [4] it was above 10 µM; in test [5], above 10 µM; in test [14] it was above 10 µM; in test [7] it was above 10 µM; in test [15], 0.0226 µM. The results for the IC50 in test [9] and in test [16] were above 10 µM and 2 µM, respectively.
Regarding `O=C(c1cccc(-n2cccn2)c1)N1N=C(c2cccnc2)CC1c1ccccc1O` (stereo not given), the IC50 in test [3] was above 10 µM; in [4] it was above 10 µM; in test [5], above 10 µM; in test [14], above 10 µM; in test [7] it was above 10 µM; in test [15], 0.042 µM. For the same compound, the IC50 is above 10 µM in test [9] and 8.7 µM in test [16].
As to `CCOc1cccc2cc(C(=O)N3N=C(c4cccnc4)CC3c3ccccc3O)oc12` (stereo not given), the IC50 was above 10 µM in test [3]; above 10 µM in [4]; above 10 µM in [5]; above 10 µM in test [14]; above 10 µM in test [7]; 0.0257 µM in [15]. In addition, the IC50 in test [9] was above 10 µM; in test [16], 3.5 µM.
`O=C(c1cccs1)N1N=C(c2cccnc2)CC1c1ccccc1O` (stereo not given): the IC50 in test [3] is above 10 µM; in [4] it was above 10 µM; in test [5] it was above 10 µM; in [14], above 10 µM; in test [7], above 10 µM; in [15], 0.0242 µM. The IC50 in test [9] was above 10 µM; in test [16], 1.5 µM. Further, the Ratio IC50 in [17] was below 2.
For the compound `O=C(c1ccc(Br)o1)N1N=C(c2cccnc2)CC1c1ccccc1O` (stereo not given), the IC50 in test [3] was above 10 µM; in [4] it was above 10 µM; in [5] it was above 10 µM; in test [14] it was above 10 µM; in [7], above 10 µM; in test [15] it was 0.0079 µM. For the same compound, the IC50 in test [9] was above 10 µM; in [16] it was 1.4 µM.
In the case of `O=C(c1ccc(-c2cccnc2)s1)N1N=C(c2cccnc2)CC1c1ccccc1O` (stereo not given), in [17], the Ratio IC50 is below 2.
